In ChEMBL document CHEMBL4118188, “A small diversity library of α-methyl amide analogs of sulindac for probing anticancer structure-activity relationships” (Bioorg Med Chem Lett, 2018):
One block for each molecule: values may come before it.

Legend:
[1] = test system: HT-29; assay: Growth inhibition of human HT-29 cells measured after 72 hrs by Celltiter-Glo reagent based assay; assay type: functional; settings: HT-29, 72 h
[2] = test system: PC-3; assay: Growth inhibition of human PC3 cells measured after 72 hrs by Celltiter-Glo reagent based assay; assay type: functional; settings: PC-3, 72 h
[3] = test system: MDA-MB-231; assay: Growth inhibition of human MDA-MB-231 cells measured after 96 hrs by Celltiter-Glo reagent based assay; assay type: functional; settings: MDA-MB-231, 96 h
[4] = Growth inhibition of mouse CPC300 cells measured after 72 hrs by Celltiter-Glo reagent based assay; assay type: functional
Outline: (§1)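 Cell line sources: Raji is a Burkitt's lymphoma line (FAB L3); Jurkat E6-1 is an acute T-cell leukemia line; REH is a patient-derived precursor B-cell ALL line expressing only wild-type MLL and wild-type AF4; 697 was established from bone marrow of children with relapsed ALL; CPC300 derives from a mouse model of choroid plexus carcinoma.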

[5] = Growth inhibition of human NALM16 cells measured after 72 hrs by Celltiter-Glo reagent based assay; assay type: functional
[6] = test system: Raji; assay: Growth inhibition of human Raji cells measured after 72 hrs by Celltiter-Glo reagent based assay; assay type: functional, cell-based; outline: as §1
[7] = test system: Jurkat E6.1; assay: Growth inhibition of human Jurkat E6-1 cells measured after 72 hrs by Celltiter-Glo reagent based assay; assay type: functional, cell-based; outline: as §1
[8] = test system: REH; assay: Growth inhibition of human REH cells measured after 72 hrs by CellTiter-Glo reagent based assay; assay type: functional, cell-based; outline: as §1
[9] = test system: 697; assay: Growth inhibition of human 697 cells after 72 hrs by CellTiter-Glo reagent based assay; assay type: functional, cell-based; outline: as §1
[10] = test system: BJ; assay: Growth inhibition of human BJ cells after 72 hrs by CellTiter-Glo reagent based assay; assay type: cell-based
[11] = Homo sapiens, NALM16, 72 h, read-out: EC50
[12] = Homo sapiens, Raji, 72 h, read-out: EC50
[13] = Homo sapiens, Jurkat E6.1, 72 h, read-out: EC50
[14] = Homo sapiens, REH, 72 h, read-out: EC50
[15] = Homo sapiens, 697, 72 h, read-out: EC50

Structure (SMILES): CSc1ccc(/C=C2/C(C)=C(C(C)C(=O)N(C)CCN(C)C(=O)[C@@H](N)C(C)C)c3cc(F)ccc32)cc1 (stereo not given in full)
CC50 [1]: 2.22 µM
CC50 [2]: 4.83 µM
CC50 [3]: 3.86 µM

Structure (SMILES): COc1cc(/C=C2/C(C)=C(C(C)C(=O)NCc3ccccc3)c3cc(F)ccc32)cc(OC)c1OC (stereo not given)
CC50 [1]: 2.77 µM
CC50 [2]: 4.92 µM
CC50 [3]: 3.81 µM
EC50 [4]: Not Active
EC50 [5, 11]: 8 µM
EC50 [6, 12]: 13 µM
EC50 [7, 13]: 7.7 µM
EC50 [8, 14]: 7 µM
EC50 [9, 15]: 6.1 µM
EC50 [10]: > 7.57 µM

Structure (SMILES): CC1=C(C(C)C(=O)N2CCC[C@H]2CN2CCCC2)c2cc(F)ccc2/C1=C\c1ccc([S+](C)[O-])cc1 (stereo not given in full)
CC50 [1]: 7.82 µM
CC50 [2]: 24.4 µM
CC50 [3]: 32 µM

Structure (SMILES): COc1cc(/C=C2/C(C)=C(C(C)C(=O)N3CCN(CCCN(C)C)CC3)c3cc(F)ccc32)cc(OC)c1OC (stereo not given)
CC50 [1]: 3.69 µM
CC50 [2]: 9.61 µM
CC50 [3]: 7.34 µM

Structure (SMILES): CC1=C(C(C)C(=O)N(C)CCN(C)C(=O)[C@@H](N)C(C)C)c2cc(F)ccc2/C1=C\c1ccc([S+](C)[O-])cc1 (stereo not given in full)
CC50 [1]: 26 µM
CC50 [2]: 28.8 µM
CC50 [3]: 47.6 µM

Structure (SMILES): CSc1ccc(/C=C2/C(C)=C(C(C)C(=O)N3CCC[C@H]3CN3CCCC3)c3cc(F)ccc32)cc1 (stereo not given in full)
CC50 [1]: 0.84 µM
CC50 [2]: 3.93 µM
CC50 [3]: 3.57 µM
EC50 [4]: Not Active
EC50 [5]: Not Active
EC50 ([7]; jurkat e6.1): Not Active
EC50 [8, 14]: 11 µM
EC50 [9]; 697: Not Active
EC50 [10]: > 7.57 µM

Structure (SMILES): CSc1ccc(/C=C2/C(C)=C(C(C)C(=O)NCCN3CCCC3)c3cc(F)ccc32)cc1 (stereo not given)
CC50 [1]: 2.03 µM
CC50 [2]: 5.68 µM
CC50 [3]: 5 µM
EC50 [4]: Not Active
EC50 [5]: Not Active
EC50 ([6]; raji): Not Active
EC50 [7, 13]: 76 µM
EC50 [8, 14]: 76 µM
EC50 [9, 15]: 76 µM
EC50 [10]: > 7.57 µM

Structure (SMILES): COc1cc(/C=C2/C(C)=C(C(C)C(=O)NCc3ccco3)c3cc(F)ccc32)cc(OC)c1OC (stereo not given)
CC50 [1]: 2.88 µM
CC50 [2]: 3.88 µM
CC50 [3]: 5.51 µM

Structure (SMILES): CC1=C(C(C)C(=O)N(C)CCN(C)C(=O)[C@@H]2CCCN2)c2cc(F)ccc2/C1=C\c1ccc([S+](C)[O-])cc1 (stereo not given in full)
CC50 [1]: 20.1 µM
CC50 [2]: 27.9 µM
CC50 [3]: > 50 µM

Structure (SMILES): CSc1ccc(/C=C2/C(C)=C(C(C)C(=O)N3CCN(c4ccncc4)CC3)c3cc(F)ccc32)cc1 (stereo not given)
CC50 [1]: 2.2 µM
CC50 [2]: 4.68 µM
CC50 [3]: 3.95 µM
EC50 [4]: Not Active
EC50 [5]: Not Active
EC50 ([6]; raji): Not Active
EC50 ([7]; jurkat e6.1): Not Active
EC50 ([8]; reh): Not Active
EC50 [9, 15]: 76 µM
EC50 [10]: > 7.57 µM

Structure (SMILES): CSc1ccc(/C=C2/C(C)=C(C(C)C(=O)NCCN3CCNCC3)c3cc(F)ccc32)cc1 (stereo not given)
CC50 [1]: 2.22 µM
CC50 [2]: 5.91 µM
CC50 [3]: 5.32 µM
EC50 [4]: Not Active
EC50 [5]: Not Active
EC50 [6, 12]: 45 µM
EC50 ([7]; jurkat e6.1): Not Active
EC50 [8, 14]: 26 µM
EC50 [9]; 697: Not Active
EC50 [10]: > 7.57 µM

Structure (SMILES): CSc1ccc(/C=C2/C(C)=C(C(C)C(=O)N(C)CCN(C)C(=O)C3CCCN3)c3cc(F)ccc32)cc1 (single isomer, unassigned)
CC50 [1]: 2.06 µM
CC50 [2]: 5.21 µM
CC50 [3]: 3.99 µM

The next lines start with results.

EC50 ([6]; raji): Not Active
EC50 ([7]; jurkat e6.1): Not Active
Structure (SMILES): CCN(CC)CCCNC(=O)C(C)C1=C(C)/C(=C/c2ccc(SC)cc2)c2ccc(F)cc21 (stereo not given)
CC50 [1]: 2.17 µM
CC50 [2]: 6.13 µM
CC50 [3]: 4.23 µM
EC50 [4]: Not Active
EC50 [5]: Not Active
EC50 ([8]; reh): Not Active
EC50 [9]; 697: Not Active
EC50 [10]: > 7.57 µM

EC50 ([6]; raji): Not Active
EC50 ([7]; jurkat e6.1): Not Active
Structure (SMILES): CCN(CC)CCNC(=O)C(C)C1=C(C)/C(=C/c2ccc(SC)cc2)c2ccc(F)cc21 (stereo not given)
CC50 [1]: 2.03 µM
CC50 [2]: 6.21 µM
CC50 [3]: 5.38 µM
EC50 [4]: Not Active
EC50 [5]: Not Active
EC50 [8, 14]: 14 µM
EC50 [9]; 697: Not Active
EC50 [10]: > 7.57 µM

EC50 ([6]; raji): Not Active
EC50 ([7]; jurkat e6.1): Not Active
Structure (SMILES): CSc1ccc(/C=C2/C(C)=C(C(C)C(=O)N(CCCNC(C)C)C(C)C)c3cc(F)ccc32)cc1 (stereo not given)
CC50 [1]: 1.26 µM
CC50 [2]: 3.18 µM
CC50 [3]: 2.91 µM
EC50 [4]: Not Active
EC50 [5, 11]: 1.5 µM
EC50 ([8]; reh): Not Active
EC50 [9]; 697: Not Active
EC50 [10]: > 7.57 µM

EC50 ([6]; raji): Not Active
EC50 ([7]; jurkat e6.1): Not Active
Structure (SMILES): CSc1ccc(/C=C2/C(C)=C(C(C)C(=O)N(C)CCCN(C)C)c3cc(F)ccc32)cc1 (stereo not given)
CC50 [1]: 2.12 µM
CC50 [2]: 5.5 µM
CC50 [3]: 4.11 µM
EC50 [4]: Not Active
EC50 [5]: Not Active
EC50 [8, 14]: 38 µM
EC50 [9]; 697: Not Active
EC50 [10]: > 7.57 µM

EC50 ([6]; raji): Not Active
EC50 ([7]; jurkat e6.1): Not Active
Structure (SMILES): CSc1ccc(/C=C2/C(C)=C(C(C)C(=O)N(CCNC(C)C)C(C)C)c3cc(F)ccc32)cc1 (stereo not given)
CC50 [1]: 1.5 µM
CC50 [2]: 3.91 µM
CC50 [3]: 3.83 µM
EC50 [4]: Not Active
EC50 [5]: Not Active
EC50 ([8]; reh): Not Active
EC50 [9]; 697: Not Active
EC50 [10]: > 7.57 µM

EC50 ([6]; raji): Not Active
EC50 ([7]; jurkat e6.1): Not Active
Structure (SMILES): CSc1ccc(/C=C2/C(C)=C(C(C)C(=O)N3CCN(CCN(C)C)CC3)c3cc(F)ccc32)cc1 (stereo not given)
CC50 [1]: 2.02 µM
CC50 [2]: 5.98 µM
CC50 [3]: 3.77 µM
EC50 [4]: Not Active
EC50 [5, 11]: 2.1 µM
EC50 ([8]; reh): Not Active
EC50 [9]; 697: Not Active
EC50 [10]: > 7.57 µM

EC50 ([6]; raji): Not Active
EC50 ([7]; jurkat e6.1): Not Active
Structure (SMILES): CSc1ccc(/C=C2/C(C)=C(C(C)C(=O)NCCN(C)C)c3cc(F)ccc32)cc1 (stereo not given)
CC50 [1]: 1.8 µM
CC50 [2]: 5.07 µM
CC50 [3]: 3.88 µM
EC50 [4]: Not Active
EC50 [5, 11]: 76 µM
EC50 ([8]; reh): Not Active
EC50 [9]; 697: Not Active
EC50 [10]: > 7.57 µM

EC50 [6, 12]: < 0.00038 µM
EC50 ([7]; jurkat e6.1): Not Active
Structure (SMILES): CCN(CCN(C)C)C(=O)C(C)C1=C(C)/C(=C/c2ccc(SC)cc2)c2ccc(F)cc21 (stereo not given)
CC50 [1]: 1.13 µM
CC50 [2]: 3.54 µM
CC50 [3]: 3.18 µM
EC50 [4]: Not Active
EC50 [5]: Not Active
EC50 [8, 14]: 10 µM
EC50 [9]; 697: Not Active
EC50 [10]: > 7.57 µM
